In the library only some 2.2% were active in any assay of this set; here they are far more common.
PPC-1+TRAIL kill: kills PPC-1 cancer cells in the presence of TRAIL | 0.41% of 220,000 active | PPC-1 cells + TRAIL, ATPLite viability luminescence | cell killing (% activity), % at 4 µM or 5 µM;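 active = cell killing above 50% in the first pass at 4 µM, then a duplicate retest at 5 µM averaging 50% or more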;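 note: plate controls were cells with TRAIL plus DMSO for no effect and medium-only wells lacking cells for full effect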
TRAIL sens C8: caspase-8 TRAIL sensitization | inhibition (viability loss, TRAIL sensitization), % at 10 µM | 1% of 360,000 active | NB7+C8 cells + TRAIL, ATPlite viability luminescence;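 active = compounds causing at least 50% loss of cell viability in the single-dose screen, relative to plate controls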
NF-kB expr up: raises NF-kB expression in human neuronal cells. NF-kB reporter expression; stronger effect = higher value. fold change at 12.5 µM. 1.6% of 190,000 active. AID 1239; in the data active = fold change above about 3.3
FLuc stim CS: firefly luciferase counter-screen for stimulation assays; P08659; ATPlite luciferase biochemical, luminescence, 10 min; 0 = ATP-free wells, 1 = DMSO control; AID 1027; 200,000 tested, under 10 active; activation factor at 10 µM;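 active = luciferase activation factor, scaled between plate controls, of at least 2 with compound at 10 µM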
Target sequence (P08659 whole entry, looked up): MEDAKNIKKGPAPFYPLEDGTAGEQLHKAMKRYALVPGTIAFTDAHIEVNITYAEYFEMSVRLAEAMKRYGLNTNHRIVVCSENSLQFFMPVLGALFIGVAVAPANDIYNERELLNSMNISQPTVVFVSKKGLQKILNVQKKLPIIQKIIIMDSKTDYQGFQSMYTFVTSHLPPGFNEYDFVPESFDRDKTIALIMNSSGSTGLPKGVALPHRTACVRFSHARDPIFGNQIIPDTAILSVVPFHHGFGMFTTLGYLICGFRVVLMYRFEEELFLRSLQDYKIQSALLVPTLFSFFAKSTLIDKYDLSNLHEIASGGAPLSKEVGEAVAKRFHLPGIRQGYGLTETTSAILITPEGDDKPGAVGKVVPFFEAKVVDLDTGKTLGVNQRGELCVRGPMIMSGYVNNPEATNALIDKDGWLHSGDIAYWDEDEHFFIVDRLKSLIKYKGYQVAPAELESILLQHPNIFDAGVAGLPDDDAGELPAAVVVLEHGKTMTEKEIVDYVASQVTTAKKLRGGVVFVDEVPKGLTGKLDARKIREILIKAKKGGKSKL
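Assay system: Luciferase/luciferin detection reagent, cell-free biochemical luciferase assay / Read-out: luciferase activation / Benchmarks: No-ATP low control, compound-free enzyme-plus-ATP high control / Medium: PBS buffer for ATP / Detection: luminescence measurement of luciferase light output / Schedule: 10 min at ambient temperature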
FLuc inhib CS: inhibits firefly luciferase, flagging false hits in luciferase inhibition screens | 1.5% of 200,000 active | AID 1006 | inhibition, % at 10 µM | ATPLite firefly luciferase biochemical luminescence, 10 min;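 active = inhibition above about 50% when tested at 10 µM, limit read from the data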
APP 5'UTR act: activates APP 5'UTR luciferase reporter; SH-SY5Y APP 5'UTR luciferase reporter, luminescence; zero percent = DMSO vehicle wells; activation, % at 2 µM; 1% of 190,000 active;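 active = activation above a set limit, based on mean plus 3 SD of controls, cut at about 140% in these data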
PPC1 cytotox: PPC-1 cell cytotoxicity. shares compounds with PPC-1+TRAIL kill. PPC-1 viability, ATPlite luminescence, overnight. cytotoxicity, % at 5 µM. 50% of 1,200 active. AID 1447;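 active = reconfirmed compounds whose average cytotoxicity reaches 50% or more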;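 note: 0% = DMSO-treated cells and 100% = wells holding medium but no cells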
Starred values were filed as active, the others as inactive; . = not tested or not shown.

SMILES | PPC-1+TRAIL kill | TRAIL sens C8 | NF-kB expr up | FLuc stim CS | FLuc inhib CS | APP 5'UTR act | PPC1 cytotox
Clc1ccc(-c2nnc(SCc3ccon3)o2)c(Cl)c1 | 44.0 | 48.2* | 9.71* | 0.2 | 77.9* | 143.5* | 39.0
Cc1cc(NC(=O)CSC2=Nc3ccccc3C3=NC(Cc4ccccc4)C(=O)N23)n[nH]1 (stereo unspecified) | -6.3 | -4.8 | 1.16 | 1 | -3.2 | -9.3 | -2.3
COc1cccc(/C=N/Nc2nccnc2Cl)c1O | 45.0 | 71.9* | 6.15* | 0.2 | 83.8* | -51.0 | 49.8
COc1ccc2nc(NC(=O)c3c(C)noc3C)sc2c1 | . | 42.0 | . | . | . | . | .
Cc1ccc2nc(-c3ccc4c(c3)OCCO4)cn2c1 | 92.7* | 92.2* | . | . | . | . | 92.2*
O=c1c(O)c(-c2cccs2)oc2ccc(Cl)cc12 | 2.1 | 10.6 | 1.13 | 1 | -2.9 | -5.7 | 6.0
CCc1ccc(Nc2nnc(SCC(=O)N(C)C3CCS(=O)(=O)C3)s2)cc1 (stereo unspecified) | 70.3* | 70.5* | . | . | . | . | 67.6*
COc1ccc2[nH]c3nc(SC(C)C)nnc3c2c1 | 57.9* | 63.4* | 5.07* | 0.4 | 63.1* | 184.6* | 55.8*
CCCCNc1nc(N)nc(-c2cc(Cl)ccc2O)n1 | 11.6 | 28.6 | 1.61 | 0.8 | 21.4 | 155.2* | .
COc1ccc(CCCNC(=O)C2Cc3c(-c4ccc(NC(C)=O)cc4)ccnc3O2)cc1 (stereo unspecified) | . | 19.7 | . | . | . | . | .
COc1cccc(/C=C/C(=O)Nc2ccc(OC)nc2)c1 | 9.6 | 10.3 | 1.87 | 0.7 | 33.1 | 27.0 | .
Cc1ccc(-n2c(-c3ccccc3)c[n+]3c2CCc2ccccc2-3)c(C)c1 | 25.1 | 37.2 | 0.76 | 1.1 | -8.8 | 26.6 | 22.6
CCN(CC(=O)Nc1c(C(=O)OC)[nH]c2ccc(Cl)cc12)c1ccc2c(c1)OCO2 | 3.9 | -3.5 | 0.6 | 1.1 | -11.7 | -3.9 | 11.7
Nc1ccc(S(=O)(=O)c2ccc(NC(=O)c3cccnc3)cc2)cc1 | . | -1.4 | . | . | . | . | .
O=C(N/N=C/c1ccc(OC(=O)c2ccccc2Br)cc1)c1ccccn1 | . | 21.4 | . | . | . | . | .
COc1ccc(-c2csc(C)n2)cc1OC | 9.2 | -33.6 | 1.95 | 1 | -3.4 | 14.0 | .
COC(=O)c1cc(S(=O)(=O)Nc2ccc(C)cn2)c[nH]1 | . | 6.1 | . | . | . | . | .
Cc1c(Cl)cccc1Nc1n[nH]c(=S)s1 | . | -1.0 | . | . | . | . | .
O=C(CSc1nnc(-c2ccc(O)cc2)o1)Nc1ccc2c(c1)OCCO2 | 65.3* | 34.4 | 1.92 | 1 | 4.5 | 135.3* | 66.0*
COc1ccc(-c2cc(=O)c3cc(OC)ccc3[nH]2)cc1 | 65.4* | 72.6* | 4.72* | 0.1 | 86.8* | 126.1 | 62.4*
O=C(Nc1ccccc1)Nc1cc(OCC(F)(F)F)cc(OCC(F)(F)F)c1 | 23.2 | 38.2 | 0.5 | 1 | 0.1 | -4.0 | 24.5
O=C(O)c1cc(/C=C/c2ccc(N3CCOCC3)cc2)nc2ccccc12 | 89.6* | 87.2* | 1.92 | 0 | 97.0* | 46.5 | 91.2*
Oc1ccccc1N=Nc1nc(-c2ccccc2)c(-c2ccccc2)[nH]1 | 20.9 | -0.5 | 1.58 | 1 | -1.9 | -88.0 | 23.3
O=C(Nc1ccccc1C(=O)N/N=C/c1ccncc1)c1ccccc1 | 79.7* | 88.6* | 1.34 | 0 | 96.5* | 16.2 | 81.8*
Cc1ccc(C)c(S(=O)(=O)Nc2ccc(C(N)=O)cc2)c1 | -1.4 | -0.7 | 1.14 | 1.1 | -5.1 | -3.1 | .
SMILES | PPC-1+TRAIL kill | TRAIL sens C8 | NF-kB expr up | FLuc stim CS | FLuc inhib CS | APP 5'UTR act | PPC1 cytotox
O=C(NCCOc1ccccc1)c1cc2ccccc2o1 | 12.5 | -1.7 | 4.44* | 1 | -0.2 | 95.8 | .
O=C1CN(CC(=O)NC2CCCc3ccccc32)CCN1 (stereo unspecified) | . | 5.0 | . | . | . | . | .
O=C(COc1ccc2c(c1)OCO2)Nc1cccc(F)c1 | . | -1.6 | . | . | . | . | .
COc1cccc(NC(=O)Nc2ccc3c(c2)nc(C)n3C)c1 | 74.8* | 81.8* | 5.71* | 0.1 | 91.9* | 111.9 | 71.6*
CN(C)CCCN(C(=O)c1ccc(S(=O)(=O)N2CCc3ccccc32)cc1)c1nc2ccc(F)cc2s1 | . | 0.0 | . | . | . | . | .
Cc1cc(C(=O)Nc2cccc(C(=O)O)c2)c(C)o1 | -23.7 | 0.0 | 1.23 | 0.9 | 6.3 | 12.4 | .
COc1ccc(-c2nc3ccccc3s2)cc1O | 82.7* | 82.5* | 1.41 | 0.1 | 91.2* | 224.7* | 83.6*
COc1ccc(N=Cc2ccccc2O)cc1 | . | -10.2 | . | . | . | . | .
CCN1C(=O)C2(C(C#N)=C(N)Oc3cc(C)oc(=O)c32)c2ccccc21 (stereo unspecified) | -9.9 | 4.8 | 0.94 | 1 | -0.3 | 1.1 | 1.5
COc1ccc(CNC(=O)CCn2c(C)csc2=O)cc1 | . | -8.2 | . | . | . | . | .
Cc1csc(NC(=O)c2cn3ccccc3n2)n1 | 80.0* | 85.2* | 0.97 | 0.1 | 93.5* | 68.1 | 78.2*
CC(C)(C)NC(=O)C(c1ccc(F)cc1)N(C(=O)CCC(=O)Nc1ccccn1)C1CCCC1 (stereo unspecified) | . | 8.6 | . | . | . | . | .
COc1ccc(/C(O)=C2/C(=O)C(=O)N(CCCN3CCOCC3)C2c2ccc(C)cc2)cc1 (stereo unspecified) | . | -1.6 | . | . | . | . | .
Cc1ccc(NC(=S)Nc2cccc3cnccc23)cc1 | 27.0 | 2.9 | 1.39 | 1 | 4.1 | -10.4 | .
Cc1nc2ccc3nc(NC(=O)c4ccc5c(c4)OCCO5)sc3c2s1 | -5.0 | -2.0 | 1.74 | 0.9 | 10.0 | -0.4 | .
COc1ccc(/C=N\n2nnc3ccccc32)cc1 | 38.6 | 55.3* | 3.13 | 0.3 | 68.8* | 191.1* | 35.6
COC(=O)c1ccc(COc2ccc(C)cc2[N+](=O)[O-])o1 | 11.1 | 4.4 | . | . | . | . | -13.6
O=C(Nc1ccc(NC(=O)c2ccco2)nc1)c1ccco1 | 52.6* | 68.5* | 4.03* | 0.2 | 84.0* | 164.2* | 51.9*
O=C1N=C(N2CCOCC2)S/C1=C1\C(=O)N(Cc2ccccc2)c2ccc(Br)cc21 | -11.4 | . | . | 1 | -1.9 | . | .
Cc1cccc(-n2ncc3c(N(C)C4CCCCC4)ncnc32)c1 | 79.8* | 87.8* | . | . | . | . | 81.6*
CC(C)CC1NC(=O)N(CC(=O)Nc2ccc(-c3ccccc3)cc2)C1=O (stereo unspecified) | . | 2.7 | . | . | . | . | .
O=C(c1ccc(-c2nc3ccccc3s2)o1)N1CCN(c2ccccc2O)CC1 | . | 21.9 | . | . | . | . | .
O=C(Nc1nc2cc3c(cc2s1)OCO3)c1ccco1 | 68.5* | 75.3* | . | . | . | . | 71.6*
COc1ccc(NC(=O)CSc2nnc(NC(=O)C3CC3)s2)cc1OC | . | -2.5 | . | . | . | . | .
COc1ccc(CCN(C)C(=O)c2cc(=O)c3ccccc3o2)cc1OC | . | -5.9 | . | . | . | . | .
Cc1ccc2c(c1)C1CN(C)CCC1N2C(=O)COc1ccc(N(C)C(=O)C(C)(C)C)cc1 (stereo unspecified) | -6.8 | -3.5 | 1 | 1.1 | -6.5 | -15.4 | .
O=C(Nc1ccc([N+](=O)[O-])cc1)C(=O)Nc1cccc(C(=O)O)c1 | 74.8* | 85.9* | . | . | . | . | 69.8*
